Compound activity as filed in PubChem BioAssay.
FAK blocker = blocks human focal adhesion kinase activity. Q05397. biochemical FAK kinase activity assay. inhibition, %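 (tested at 7 µM)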. hit rate 0.84% among 97,000. AID 727; in the data active = inhibition above about 19%;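 also: 0% = DMSO and 100% = reference compound high control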
ERb coact inh = ER-beta (human) coactivator binding inhibition; Q92731; AID 633; inhibition, % at 25.6 µM; TR-FRET ER-beta LBD / SRC1-Cy5 peptide binding; receptor agonist-loaded with 1 µM estradiol; hit rate 1.3% among 86,000;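 active = compounds whose percent inhibition of the receptor-coactivator binding signal exceeds about 50% in the single-dose screen, limit read from the data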;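 also: 0% = receptor plus peptide wells without compound and 100% = peptide-only wells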
Smad3 inh = inhibitors of human Smad3 transcription factor binding; P84022; TR-FRET Smad3/Dy647-FoxH1 peptide binding, europium anti-His; inhibition, % at 25 µM; hit rate 0.29% among 88,000; AID 630;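 active = compounds that reduce the energy-transfer binding signal between the protein and its labelled peptide by more than half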;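 also: 0% = Smad3 plus labelled peptide maximal FRET and 100% = peptide-only background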
ERa SRC1 inh = blocks coactivator binding to human estrogen receptor alpha; TR-FRET ER-alpha LBD / SRC-1 peptide, estradiol-bound; inhibition, % at 25.6 µM; P03372; hit rate 1.7% among 86,000; in the data active = inhibition above about 50%;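 also: 0% = receptor plus peptide control and 100% = peptide only without receptor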
Target sequence (P03372 whole entry, looked up, the tested form may be a part): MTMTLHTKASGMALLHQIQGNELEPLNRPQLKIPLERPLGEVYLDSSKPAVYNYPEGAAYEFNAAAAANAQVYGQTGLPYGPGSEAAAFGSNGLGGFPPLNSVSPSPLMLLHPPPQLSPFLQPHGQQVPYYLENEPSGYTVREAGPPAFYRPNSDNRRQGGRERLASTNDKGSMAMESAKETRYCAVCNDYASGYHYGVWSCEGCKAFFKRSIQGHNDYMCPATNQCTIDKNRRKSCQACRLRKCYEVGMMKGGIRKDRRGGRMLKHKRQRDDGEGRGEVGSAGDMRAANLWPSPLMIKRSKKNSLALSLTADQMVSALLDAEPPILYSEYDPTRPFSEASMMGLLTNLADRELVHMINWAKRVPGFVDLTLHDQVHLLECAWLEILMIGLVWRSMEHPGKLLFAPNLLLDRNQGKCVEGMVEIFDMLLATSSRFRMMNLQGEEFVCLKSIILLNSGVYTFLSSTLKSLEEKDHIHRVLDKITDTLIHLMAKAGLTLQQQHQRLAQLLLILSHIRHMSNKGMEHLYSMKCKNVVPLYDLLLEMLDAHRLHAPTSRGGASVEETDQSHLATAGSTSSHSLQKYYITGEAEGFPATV
ERa SRC1 pot = ER-alpha (human) coactivator binding potentiation | P03372 | coactivator binding (% of control), % at 25.6 µM | TR-FRET ERalpha-LBD/SRC-Cy5 coactivator binding, 2 h; 100 = basal binding, no effect | hit rate 1.3% among 86,000; in the data active = activity above about 200%;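 also: binding measured in presence of low estradiol as agonist stimulus; 0% = peptide alone without receptor and 100% = receptor with peptide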
Rev-RRE block = HIV Rev-RRE protein-RNA interaction inhibition; Rev peptide-RRE RNA binding, FRET; AID 704; inhibition, % at 8 µM; P05866; hit rate 0.79% among 97,000;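 active = inhibition above the screen-wide mean plus 3 SD, cut at about 35% in these data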;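 also: 0% = median DMSO wells and 100% = median Neomycin B control wells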
Target sequence (P05866 whole entry, looked up): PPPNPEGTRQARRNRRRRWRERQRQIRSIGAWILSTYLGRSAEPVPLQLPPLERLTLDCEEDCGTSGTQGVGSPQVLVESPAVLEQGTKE
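Material: labelled RRE RNA duplex and labelled Rev peptide / Buffer or medium: HEPES pH 7.5 salt buffer with EDTA / Compound dosing: single point, 8 µM final nominal compound concentration / Benchmarks: DMSO low control, neomycin B high control / Timing: 5 min preincubation and 15 min binding, 25 °C / Technique: FRET fluorescence readout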
An asterisk follows results filed as active; i = inactive; · = no result given; [ ] = dose if it differs, or a comment. Most compounds without a hit are left out; they make up all but 4% or so of the library.

SMILES	FAK blocker	ERb coact inh	Smad3 inh	ERa SRC1 inh	ERa SRC1 pot	Rev-RRE block
CCOC(=O)c1ccc(NC(=O)CSc2nnc(CNc3ccc(OC)cc3)n2C)cc1	0.7	35.2	12.7	52.3*	92.7	-0.8
CCOc1ccccc1/C=c1\sc2ncnn2c1=O	-1.3	6.2	10.2	-21.6	85.3	3.4
COc1cc(NC(=O)Cn2nc(Cc3cccnc3)c3ccccc3c2=O)cc(OC)c1OC	6.1	-7.5	-1.4	-8.1	105.3	5.8
COn1c(SCc2ccc(C)cc2C)nc2ccccc2c1=O	3.0	-13.2	-3.8	-0.7	84.0	6.8
COc1ccc(-n2nnnc2SCC(=O)c2ccc3c(c2)OCCO3)cc1	-4.8	-12.4	5.6	-9.0	307.1*[fluorescence artefact?]	-1.1
CCC(C)N1C(=O)/C(=C/c2c(NCCCOC(C)C)nc3c(C)cccn3c2=O)SC1=S (stereo not given)	-1.2	-0.2	4.0	-11.9	96.4	126.1*[fluorescence artefact?]
Nc1ccc(S(=O)(=O)c2cccc(N)c2)cc1	-2.4	-9.4	-11.8	-11.7	112.6	6.7
Nc1nc(Nc2cccc3ccccc23)nc(C2CCCC2=O)n1 (stereo not given)	·	35.7	-10.1	36.9	260.6*[fluorescence artefact?]	·
CCOC(=O)NCc1ccc2c(c1)cc(C)n2C	1.1	·	·	·	·	7.9
C[C@H]1[C@H](O)[C@@H](C)C=CC=CC=CC=CC=CC=CC=C[C@H](O[C@H]2O[C@@H](C)[C@H](O)[C@@H](N)[C@@H]2O)C[C@@H]2O[C@@](O)(C[C@@H](O)C[C@@H](O)[C@@H](O)CC[C@@H](O)C[C@@H](O)CC(=O)O[C@H]1C)C[C@H](O)[C@H]2C(=O)O	·	·	16.9	·	·	·
OC[C@@H](O)[C@@H](O)[C@@H](O)[C@@H](O)c1nc2ccc(Cl)cc2[nH]1	·	·	-10.0	·	·	·
Cn1c2ccccc2c(=O)c2c(=O)n(C3CCCCC3)c(-c3cccs3)nc21	5.7	4.4	16.3	30.1	436.3*[fluorescence artefact?]	19.4
O=C(CSc1nnnn1-c1ccc2c(c1)OCCO2)c1cccc2c1OCCO2	-25.0	-26.9	-38.0	-15.9	375.4*[fluorescence artefact?]	-0.7
CCN(CC)c1ccc(-c2c(C#N)c(N)nc(OC)c2C#N)cc1	-12.4	25.6	8.0	21.1	212.5*[fluorescence artefact?]	12.0
Cc1ccc(/C=c2\sc3nc(-c4cccnc4)nn3c2=O)cc1	-2.0	47.5	9.4	68.8*[fluorescence artefact?]	61.2	3.0
COc1ccc(-c2cc(-c3ccc(OC)cc3)c(C#N)c(SC)n2)cc1	-0.9	38.6	-68.0	36.0	457.8*[fluorescence artefact?]	1.3
Cc1cc2cc(CNC(=O)Nc3ccccc3)ccc2n1C	-6.4	17.3	6.6	11.2	222.0*[fluorescence artefact?]	5.5
c1ccc(CN2CCC3(CC2)SSC2(CCN(Cc4ccccc4)CC2)SS3)cc1	·	·	19.6	·	·	·
COc1ccc2nc(SCC(=O)N3CCCCCC3)c(C#N)cc2c1	3.8	9.4	3.0	9.9	107.6	14.4
O=C(OCn1nnc2ccccc2c1=O)c1cn(-c2ccccc2)nc1-c1cccnc1	6.1	43.0	4.0	67.7*	120.6	13.8
Cc1occc1C(=O)NCc1cccc(CNC(=O)c2ccoc2C)c1	5.5	-8.3	8.9	64.5*	130.6	-1.4
CCN(CC)CCNC(=O)c1cc(Cl)c(N)cc1OC	·	56.2*	-5.5	-9.1	108.8	·
O=C(O)CCC(=O)Nc1ccc(-c2nnc(-c3ccco3)o2)cc1	-1.4	21.8	-1.8	10.8	87.5	5.0
O=C(O)C(O)c1ccco1 (stereo not given)	·	58.2*[fluorescence artefact?]	20.6	53.6*	132.2	·
CC(CO)(CO)N=Cc1cc(I)cc(I)c1O	·	·	-5.5	·	·	·
SMILES	FAK blocker	ERb coact inh	Smad3 inh	ERa SRC1 inh	ERa SRC1 pot	Rev-RRE block
NCCOc1ccccn1	·	·	3.9	·	·	·
CCCc1cc(=O)[nH]c(-n2[nH]c3c(c2=O)CCCC3)n1	-0.5	·	·	·	·	68.8*
Cc1nc2ccc3nc(NC(=O)C4COc5ccccc5O4)sc3c2s1 (stereo not given)	·	14.9	-8.0	5.2	279.1*	·
Cc1cc(NC(=O)CSc2nc(C(C)C)nc3sc4c(c23)CCCC4)no1	1.6	18.0	9.3	0.5	205.9*[fluorescence artefact?]	9.4
C=CCn1c(SCC(=O)Nc2sccc2C(N)=O)nc2ccccc2c1=O	1.4	23.1	9.5	28.4	75.5	8.4
COc1ccc(C2C(CC(=O)O)=C(O)C(=O)N2c2ccccc2)cc1 (stereo not given)	-5.0	4.6	4.4	1.9	100.5	2.8
Cc1cc(=O)[nH]c(SCC(=O)NCCc2ccccc2)n1	2.9	7.5	95.9*	4.6	81.8	0.1
CCn1c(SCC(=O)c2ccc(O)c(O)c2)nnc1-c1ccccc1OC	-1.0	53.9*	10.4	21.6	78.3	-3.0
O=c1nc(/C=C/c2ccc(-c3ccc(F)cc3)o2)cc(C(F)(F)F)[nH]1	1.7	11.8	-6.0	17.1	80.4	116.1*[fluorescence artefact?]
CCN(CC)c1nc(N)c2c(N)nc3c(c2c1C#N)CC(c1ccccc1)O3 (stereo not given)	1.2	-1.6	-4.0	-5.2	80.0	7.5
Cn1c(=O)oc2cc(S(=O)(=O)N3CCN(C(=O)c4ccco4)CC3)ccc21	-4.2	5.3	-0.5	13.7	112.8	41.3*
O=C1C(=O)c2ccc(-c3ccccc3)cc2-c2ccccc21	55.6*	-2.3	65.8*[fluorescence artefact?]	24.2	90.2	7.2
C=CCn1c(SCC(=O)Nc2ccc(C(=O)OCC)cc2)nnc1-c1cccs1	·	10.3	i	-44.5	755.1*[fluorescence artefact?]	·
NC(N)=N/N=C(\c1ccccc1)c1ccc(O)cc1O	·	·	-2.8	·	·	·
O=c1[nH]cc(CS(=O)(=O)Cc2c[nH]c(=O)[nH]c2=O)c(=O)[nH]1	·	·	14.2	·	·	·
CCc1nnc2sc(-c3ccc(NC(=O)CSc4ccc(Cl)cc4)cc3)nn12	1.0	-2.3	-136.2	30.6	225.1*[fluorescence artefact?]	5.6
N=C(N)SCc1nc(-c2ccc(Cl)cc2)no1	·	·	15.5	·	·	·
O=C(CSc1nnc(-c2ccccn2)n1Cc1ccco1)c1ccccc1	-1.4	-5.0	1.9	-4.0	94.8	4.5
CC(=O)Nc1ccc(Oc2ccc3nc(C)[nH]c3c2)cc1	0.1	15.2	7.2	1.7	101.0	7.9
CCCCOc1[nH]c2nc(-c3ccco3)n(Cc3ccco3)c(=N)c2c1C#N	2.6	42.5	7.0	28.8	80.9	55.1*
CSc1nnc(-c2ccco2)c(-c2ccco2)n1	8.0	91.3*[fluorescence artefact?]	28.2	89.7*[fluorescence artefact?]	7.3	3.9
O=C(O)c1c(-c2c3ccc(=O)cc-3oc3cc(O)ccc23)cc2ccccc2c1-c1ccccc1	·	·	22.0	·	·	·
COCc1cc(=O)n2[nH]c(-c3ccsc3-n3c(C)ccc3C)cc2n1	1.1	42.2	7.0	31.3	41.1	1.4
Cc1cc(NC(=O)CSc2nc3c(c(-c4cccnc4)c2C#N)CCC3)no1	-14.4	18.6	-295.8	21.6	257.7*[fluorescence artefact?]	0.0
CC(=O)Oc1ccc(N2C(=O)CCC2=O)cc1	0.7	2.4	-9.8	-1.4	97.8	3.7
SMILES	FAK blocker	ERb coact inh	Smad3 inh	ERa SRC1 inh	ERa SRC1 pot	Rev-RRE block
CCSc1nnc(NC(=O)C(Cc2ccccc2)n2cccc2)s1 (stereo not given)	0.1	-8.0	-28.0	-6.6	248.5*[fluorescence artefact?]	6.6
C/C(N[O-])=C(\C)[N+]([O-])=[Co].CC(=N\[O-])/C(C)=N/[O-].O[C@@H]1[CH-]CCCC1.c1ccncc1	·	·	71.3*	·	·	·
CC(=O)NC(c1ccco1)c1ccc2cccnc2c1O (stereo not given)	-1.6	59.3*[fluorescence artefact?]	5.2	30.7	71.6	7.8
N#C/C(=C\c1cc([N+](=O)[O-])c(N2CCOCC2)cc1N1CCOCC1)c1nc2ccccc2[nH]1	4.7	·	·	·	·	6.8
CN(C)CCCCN1CCc2c(n(C)c3ccccc23)C1=O	·	·	-4.8	·	·	·
COc1cc(/C=N/c2oc(-c3ccccc3)cc2C#N)ccc1O	-0.1	·	·	·	·	39.8*
